Measurements from ChEMBL document CHEMBL1128402, “Irreversible inhibitors of nicotinic acetylcholine receptors: isolation and structural characterization of the biologically active solvolysis products of bipinnatin-A and bipinnatin-C” (J Med Chem, 1995).

Columns and labels:
[1] = Half-life of the bipinnatin-A(A4) was determined; assay type: ADME
[2] = Rate of acetate production by the compound was determined; assay type: ADME
Summary of the method: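 Toxin at 100 μM in 25 mM sodium phosphate, pH 7.4, 1% DMSO, at 22–24 °C for up to 8 h. Acetic acid was then measured with a coupled enzyme assay (NAD to NADH, A340 every 5 s for 5 min, initial rate by linear regression, calibrated with 25–200 μM acetate standards). Percent of maximum fit to a single-exponential growth function; mean ± SEM of 3–9 experiments.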

BC3H-1 [3] = assay: Irreversible inhibition of [1251]alpha-bungarotoxin binding to Nicotinic acetylcholine receptor (neuronal and muscle) by bipinnatin-A on intact BC3H-1 cell lines; assay type: cell-based; settings: dose or concentration not given here
Summary of the method: (§1)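 Each toxin was preincubated 0–8 h in pH 7.4 phosphate buffer, then its HPLC-isolated peak was dissolved in Hepes/KCl assay buffer pH 7.4 with 1% DMSO. BC3H-1 cells were equilibrated 20 min at 22–24 °C, given the toxin for 1 h, washed, then given saturating [125I]-α-bungarotoxin (15–20 nM) for 1 h. Bound label was gamma-counted, nonspecific binding defined with 100 nM α-bungarotoxin, run in triplicate.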

BC3H-1 [4] = assay: Irreversible inhibition rate of [1251]alpha-bungarotoxin binding to Nicotinic acetylcholine receptor (neuronal and muscle) by bipinnatin-A on intact BC3H-1 cell lines; assay type: cell-based
Summary of the method: (§2)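 Toxin diluted to 100 µM in assay buffer with 1% DMSO was added straight onto BC3H-1 cells. At set times it was removed and remaining receptors were measured with saturating [125I]-α-bungarotoxin. The log of specific binding relative to time zero was plotted against time. Rates came from nonlinear regression, double-exponential where applicable, from at least two independent experiments.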

[5] = Half-life was determined; assay type: ADME
Summary of the method: (§3)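 Toxin at 100 μM (diluted from 10 mM DMSO stock) in 25 mM sodium phosphate, pH 7.4, 1% DMSO, at 22–24 °C for various times. Fit by nonlinear regression to a single-exponential decay; mean ± SEM of 3–9 independent experiments.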

BC3H-1 [6] = assay: Irreversible inhibition rate of [1251]alpha-bungarotoxin binding to Nicotinic acetylcholine receptor (neuronal and muscle) by bipinnatin-A(A4) on intact BC3H-1 cell lines; assay type: cell-based; summary of the method: as §2
[7] = Rate constant of solvolysis for the compound was determined; assay type: ADME; summary of the method: as §3
[8] = Apparent first-order rate of solvolysis for the bipinnatin-A(A4) was determined; assay type: ADME
BC3H-1 [9] = assay: Irreversible inhibition of [1251]alpha-bungarotoxin binding to Nicotinic acetylcholine receptor (neuronal and muscle) by bipinnatin-A(A4) on intact BC3H-1 cell lines; assay type: cell-based; settings: dose or concentration not given here; summary of the method: as §1
[10] = Amount acetic acid produced by the compound; assay type: ADME
[11] = Amount of acetic acid produced by the compound; assay type: ADME

Row | Compound | Activity [2] [h⁻¹] | T1/2 [5] [h] | Acid hydrolysis [10] [mol/mol] | half-life [1] [h] | inhibition (BC3H-1 [3]) [%] | inhibition (BC3H-1 [4]) [min⁻¹] | half-life [5] [h] | inhibition (BC3H-1 [6]) [min⁻¹] | Ksolv [7] [h⁻¹] | Activity [8] [h⁻¹] | inhibition (BC3H-1 [9]) [%] | Activity [11] [M⁻¹]
1 | C=C(C(=O)OC)[C@H]1CC(OC(C)=O)[C@@]23O[C@@H]2C(C[C@]2(C)O[C@H]2C2=CC(C)=C(O2)C1OC(C)=O)OC3=O (some centres not stated) | 0.67 | 1.04 | – | 1.74 | 41.5 | 0.29 | 1.08 | 0.033 | 0.638 | 0.399 | 57.5 | –
2 | CC(=O)OCC[N+](C)(C)C [ACETYLCHOLINE] | – | – | 0.22 | – | – | – | – | – | – | – | – | –
3 | C=C(C)[C@@H]1CC2=C(C=O)C=C(O2)[C@@H]2O[C@@]2(C)C[C@H]2OC(=O)[C@@]3(O[C@H]23)[C@@H](OC(C)=O)C1 [LOPHOTOXIN] | – | – | – | – | – | – | 40 | – | 0.017 | – | – | 0.17

Further lines, with some results ahead:

Row | Activity [2] [h⁻¹] | T1/2 [5] [h] | Acid hydrolysis [10] [mol/mol] | Compound | half-life [1] [h] | inhibition (BC3H-1 [3]) [%] | inhibition (BC3H-1 [4]) [min⁻¹] | half-life [5] [h] | inhibition (BC3H-1 [6]) [min⁻¹] | Ksolv [7] [h⁻¹] | Activity [8] [h⁻¹] | inhibition (BC3H-1 [9]) [%] | Activity [11] [M⁻¹]
4 | 0.735 | 0.97 | – | C=C(C=O)[C@H]1CC(OC(C)=O)[C@@]23O[C@@H]2C(C[C@]2(C)O[C@H]2C2=CC(C)=C(O2)C1OC(C)=O)OC3=O (some centres not stated) | – | – | – | 0.97 | – | 0.719 | – | – | –
5 | 0.589 | 1.24 | – | CC(=O)OC1C2=C(C)C=C(O2)[C@@H]2O[C@@]2(C)CC2OC(=O)[C@@]3(O[C@H]23)C(OC(C)=O)C[C@@H]1C1(C)CO1 (some centres not stated) | – | – | – | 1.17 | – | 0.596 | – | – | –
